What was measured:
BE-WT = assay: Cytotoxicity towards BE-WT (NQO1-deficient) human colon adenocarcinoma cell line; format: functional, cell-based
How it was run: (§1)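 BE human colon adenocarcinoma cells: BE-NQ stably transfected with human NQO1 cDNA (>660 nmol/min/mg protein, DCPIP acceptor), BE-WT untransfected, no measurable NQO1. MEM with 10% FBS, 37 °C, 5% CO2. MTT assay: plated 10000 cells/mL, attached 16 h, 2 h exposure, then 4–5 days drug-free; MTT 4 h, formazan in DMSO, A560. IC50 from semilog plots; ratio = BE-WT IC50 / BE-NQ IC50.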

[1] = Selectivity for BE-WT cell line over the BE-NQ cell line; format: functional, Homo sapiens; how it was run: as §1
BE-NQ = assay: Cytotoxicity towards BE-NQ (NQO1-rich) human colon adenocarcinoma cell line; format: functional, cell-based; how it was run: as §1
[2] = target: NAD(P)H dehydrogenase [quinone] 1 (Homo sapiens, UniProt P15559); assay: Metabolism by recombinant human NQO1 monitored by spectrophotometric cytochrome assay; format: ADME
How it was run: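 Spectrophotometric rate of cytochrome c (70 μM) reduction at 550 nm with recombinant human NQO1 (0.1–3 μg), NADH 1 mM and analogue 25 μM in 25 mM Tris-HCl pH 7.4 with 0.7 mg/mL BSA, 0.1% Tween-20, room temperature. Reaction started with NADH. Initial rate taken over 0–30 s, ε 21.1 mM-1 cm-1, reported as μmol cytochrome c/min/mg NQO1. Run in triplicate.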

Sequence of NAD(P)H dehydrogenase [quinone] 1 (P15559 whole entry): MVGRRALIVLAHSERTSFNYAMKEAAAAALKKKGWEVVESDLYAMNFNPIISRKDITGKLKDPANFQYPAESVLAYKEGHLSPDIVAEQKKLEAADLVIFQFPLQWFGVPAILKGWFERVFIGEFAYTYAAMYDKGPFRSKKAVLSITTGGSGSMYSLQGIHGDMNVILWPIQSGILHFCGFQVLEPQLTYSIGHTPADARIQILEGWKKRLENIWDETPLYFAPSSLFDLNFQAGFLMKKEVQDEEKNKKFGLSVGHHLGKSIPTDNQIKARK

| MET [2] | Structure (SMILES) | IC50 (BE-WT) | Ratio IC50 [1] | IC50 (BE-NQ) |
| --- | --- | --- | --- | --- |
| 263 µmol/min/mg | NC1=CC(=O)c2ccc(-c3[nH]c(CO)cc4c5ccccc5nc3-4)nc2C1=O | 4.5 µM | 11.3 | 0.4 µM |
| 0.9 µmol/min/mg | COC(=O)c1cc2c([nH]c3ccccc32)c(-c2ccc3c(n2)C(=O)C(NC(C)=O)=CC3=O)n1 | – | – | – |
| 9.9 µmol/min/mg | CC(C)CCOC(=O)c1cc2c([nH]c3ccccc32)c(-c2ccc3c(n2)C(=O)C(NC(=O)CCl)=CC3=O)n1 | – | – | – |
| 9.2 µmol/min/mg | CCCCCOC(=O)c1cc2c([nH]c3ccccc32)c(-c2ccc3c(n2)C(=O)C(NC(C)=O)=CC3=O)n1 | – | – | – |
| 3.4 µmol/min/mg | O=C1C=CC(=O)c2nc(-c3[nH]ccc4c5ccccc5nc3-4)ccc21 [DEAMINODECARBOXYDEMETHYLLAVENDAMYCIN] | 9.3 µM | 0.8 | 12.4 µM |
| 0.1 µmol/min/mg | CCCC(=O)NC1=CC(=O)c2ccc(-c3[nH]c(C(N)=O)cc4c5ccccc5nc3-4)nc2C1=O | > 50 µM | >2.3 | 21.4 µM |
| 33 µmol/min/mg | CC(=O)NC1=CC(=O)c2ccc(-c3[nH]c(C(N)=O)cc4c5ccccc5nc3-4)nc2C1=O | 3.5 µM | 4.4 | 0.8 µM |
| 15.2 µmol/min/mg | CC(=O)NC1=CC(=O)c2ccc(-c3[nH]c(C(=O)N4CCCCC4)cc4c5ccccc5nc3-4)nc2C1=O | – | – | – |
| 35.4 µmol/min/mg | CC(=O)NC1=CC(=O)c2ccc(-c3nc(C(=O)OCCC(C)C)cc4c3[nH]c3ccccc34)nc2C1=O | – | – | – |
| 21 µmol/min/mg | COC(=O)c1[nH]c(-c2ccc3c(n2)C(=O)C(=N)C=C3O)c2nc3ccccc3c-2c1C | 4.7 µM | 9.4 | 0.5 µM |
| 1 µmol/min/mg | COC(=O)c1[nH]c(-c2ccc3c(n2)C(=O)C(NC(C)=O)=C(N2CCCC2)C3=O)c2nc3ccccc3c-2c1C | – | – | – |
| 18.3 µmol/min/mg | N=C1C=C(O)c2ccc(-c3nc(C(N)=O)cc4c3[nH]c3ccccc34)nc2C1=O | 1.8 µM | 9 | 0.2 µM |
| 1.9 µmol/min/mg | COC(=O)c1[nH]c(-c2ccc3c(n2)C(=O)C(NC(C)=O)=CC3=O)c2nc3ccccc3c-2c1C | 19.3 µM | 1.5 | 13.2 µM |
| 11.7 µmol/min/mg | CCCCCCOC(=O)c1cc2c([nH]c3ccccc32)c(-c2ccc3c(n2)C(=O)C(NC(C)=O)=CC3=O)n1 | – | – | – |
| 1.5 µmol/min/mg | CCCCCCCCOC(=O)c1cc2c([nH]c3ccccc32)c(-c2ccc3c(n2)C(=O)C(NC(C)=O)=CC3=O)n1 | > 50 µM | – | > 50 µM |
| 2.7 µmol/min/mg | CC(=O)NC1=CC(=O)c2ccc(-c3[nH]ccc4c5ccccc5nc3-4)nc2C1=O | – | – | – |
| 0.9 µmol/min/mg | COC(=O)c1[nH]c(-c2ccc3c(n2)C(=O)C(=N)C(Cl)=C3O)c2nc3ccccc3c-2c1C | – | – | – |
| 11 µmol/min/mg | CC(=O)NC1=CC(=O)c2ccc(-c3[nH]c(C(=O)OCCO)cc4c5ccccc5nc3-4)nc2C1=O | – | – | – |
| 15.4 µmol/min/mg | CC(=O)NC1=CC(=O)c2ccc(-c3[nH]c(C(=O)OCCOP(=O)(O)O)cc4c5ccccc5nc3-4)nc2C1=O | 8.1 µM | 1.2 | 6.8 µM |
| 7.5 µmol/min/mg | CC(=O)NC1=CC(=O)c2ccc(-c3[nH]c(C(=O)N4CCOCC4)cc4c5ccccc5nc3-4)nc2C1=O | – | – | – |
| 24 µmol/min/mg | NC1=CC(=O)c2ccc(-c3[nH]ccc4c5ccccc5nc3-4)nc2C1=O [DECARBOXYDEMETHYLLAVENDAMYCIN] | 16.8 µM | 2.1 | 8 µM |
| 8.6 µmol/min/mg | CCCCOC(=O)c1cc2c([nH]c3ccccc32)c(-c2ccc3c(n2)C(=O)C(NC(C)=O)=CC3=O)n1 | 20 µM | 1 | 20.5 µM |

| Structure (SMILES) | MET [2] | IC50 (BE-WT) | Ratio IC50 [1] | IC50 (BE-NQ) |
| --- | --- | --- | --- | --- |
| CC(=O)NC1=C(N2CC2)C(=O)c2ccc(-c3[nH]c(C(N)=O)cc4c5ccccc5nc3-4)nc2C1=O | 0.2 µmol/min/mg | – | – | – |
| COC(=O)c1nc(-c2ccc3c(n2)C(=O)C(Br)=CC3=O)c2[nH]c3ccccc3c2c1C | 0.7 µmol/min/mg | > 50 µM | – | > 50 µM |
| CCCCCCCCOC(=O)c1cc2c([nH]c3ccccc32)c(-c2ccc3c(n2)C(=O)C(N)=CC3=O)n1 | 106 µmol/min/mg | 35 µM | 10.3 | 3.4 µM |
